# Experimental data gathered from unrelated publications.
# Each line is one published result; the experiments were not run side by side.
SMILES,tested on,assay,system,setting,quantity,value
N.N.[Cl][Pt][Cl],SU-DHL-6,"cell growth or viability, ATP luminescence",,"10 µM, 72 h",inhibition,100%
C[S+]([O-])CCCCN=C=S (stereo not drawn),HDFa,"cell growth or viability, MTT",,24 h,IC50,49.8 µM
C#Cc1ccc(O)c(C=NNC(=O)c2ccc(Br)cc2Br)c1,Aspergillus fumigatus,microbial growth,,"48 h, pH 6.5",MIC80,2 µg/mL
N#C[Se]CCCCOc1ccc2c(-c3ccccc3)cc(=O)oc2c1,HeLa,"cell growth or viability, SRB",,,GI50,23 µM
O=[N+]([O-])NC(=S)NN=Cc1ccc(Br)cc1,Leishmania major,"parasite growth, MTT",,"72 h, promastigote",IC50,433 µM
O=c1[nH]c(=O)n([C@@H]2O[C@H](COCc3ccccc3)[C@@H](OCc3ccccc3)[C@H](OCc3ccccc3)[C@H]2I)cc1F,Japanese encephalitis virus,"viral replication, inhibitor, ELISA",Vero,,IC50,4.98 µM
CN[C@H](CC(C)C)C(=O)N[C@H]1C(=O)N[C@@H](CC(N)=O)C(=O)N[C@H]2C(=O)N[C@H]3C(=O)N[C@H](C(=O)N[C@H](C(=O)O)c4cc(O)cc(O)c4-c4cc3ccc4O)[C@H](O)c3ccc(c(Cl)c3)Oc3cc2cc(c3O[C@@H]2O[C@H](CO)[C@@H](O)[C@H](O)[C@H]2O[C@H]2C[C@](C)(N)[C@H](O)[C@H](C)O2)Oc2ccc(cc2Cl)[C@H]1O,Enterococcus faecalis,microbial growth,VRE,drug-resistant strain,MIC,64 µg/mL
CC[C@H](C)[C@H](NC(=O)[C@@H]1CCCN1C(=O)[C@H](CCC(=O)O)NC(=O)[C@H](CC(C)C)NC(=O)[C@@H](N)C(C)C)C(=O)N[C@@H](CC(C)C)C(=O)N[C@@H](Cc1c[nH]cn1)C(=O)N[C@@H](CO)C(=O)N[C@H](C(=O)O)[C@@H](C)OP(=O)(O)O,HeLa,"cell growth or viability, MTT",,72 h,IC50,0.82 µM
O=[N+]([O-])NC(=S)NN=Cc1ccc(F)cc1,Leishmania major,parasite growth,J774.A1,"72 h, intracellular, amastigote",IC50,76.4 µM
C#Cc1ccc(O)c(C=NNC(=O)c2ccc(COC)cc2)c1,Aspergillus fumigatus,microbial growth,,"48 h, pH 6.5",MIC80,1 µg/mL
N#C[Se]Cc1cc(=O)oc2cc(O)ccc12,HeLa,"cell growth or viability, SRB",,,GI50,20 µM
C#Cc1cccc(C=NNC(=O)c2ccc(Br)cc2)c1O,Aspergillus fumigatus,microbial growth,,"48 h, pH 6.5",MIC80,4 µg/mL
Cc1ccc(C=NNC(=S)N[N+](=O)[O-])cc1,Leishmania major,"parasite growth, MTT",,"72 h, promastigote",IC50,346 µM
C#Cc1cccc(O)c1C=NNC(=O)c1ccc(COC)cc1,Aspergillus fumigatus,microbial growth,,"48 h, pH 6.5",MIC80,> 16 µg/mL
Nc1ccn([C@@H]2O[C@H](COCc3ccccc3)[C@@H](OCc3ccccc3)[C@H](OCc3ccccc3)[C@H]2I)c(=O)n1,Japanese encephalitis virus,"viral replication, inhibitor, ELISA",Vero,,IC50,> 20 µM
